# Assay outcomes (PubChem BioAssay)
# TRPC6 inh = blocks the mouse TRPC6 cation channel. HEK293-TRPC6, membrane potential dye, ACh-evoked depolarization; hits give low values. B-score at 10 µM. hit rate 1.1% among 310,000. AID 2553;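 active = B-score under library mean minus 3 SD, initial fluorescence not abnormally high, positive integrated signal ratio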;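 also: B-score derived from integrated fluorescence ratio over the kinetic read; more negative B-score means stronger inhibition of depolarization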
# TRPC4 act = TRPC4 (mouse) channel activation; Q9QUQ5; HEK293 TRPC4beta/mu-opioid, Fluo4 calcium fluorescence; hits give high values; B-score at 10 µM; hit rate 0.49% among 310,000;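 active = B-score above 5 SD of library B-scores, and initial fluorescence ratio not above library mean plus 5 SD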;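 also: positive B-score marks a calcium rise read as TRPC4 activation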
#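 Test system: HEK293 cells stably co-expressing mouse TRPC4beta and mu-opioid receptor | Schedule: Fluo4 dye loading 45 min at room temperature, 110 s recording | Measured by: Kinetic Fluo4 calcium fluorescence, 5 s baseline at 1 Hz | Evaluation: B score of integrated ratio | Controls: Buffer (low) and maximal DAMGO (high)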
# Pemphigus Ab inh = human desmoglein-3 autoantibody binding inhibition; DSG3-coupled beads, scFv-anti-DSG3-GFP binding, flow cytometry; hits give low values; binding (percent of control), % at 10 µM; hit rate 0.48% among 310,000; AID 588358;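 active = binding more than 3 SD below its plate's average and above zero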;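 also: hits lower antibody fragment binding to DSG3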
# TRPC6 act = mouse TRPC6 channel activation | Q61143 | HEK293-TRPC6 membrane potential dye fluorescence; hits give high values | B-score at 10 µM | AID 2550 | hit rate 0.13% among 310,000;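 active = B-score of the integrated fluorescence ratio above library mean plus 3 SD, and starting fluorescence ratio within library mean plus 5 SD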;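 also: higher score means more depolarization so channel activation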
# TRPC4 potent = allosterically enhances the mouse TRPC4 cation channel; HEK293 TRPC4beta/mu-opioid, DAMGO EC20, Fluo-4 Ca2+ flux; hits give high values; B-score at 10 µM; hit rate 0.42% among 310,000; AID 2227;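 active = B-score of calcium response area above 5 SD of library B-scores, with initial fluorescence ratio within 5 SD of library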;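 also: B-score of integrated fluorescence ratio over time as area under calcium response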
# TRPC4 inh = inhibitors of mouse TRPC4 channel. B-score at 10 µM. Q9QUQ5. hit rate 0.39% among 300,000. HEK293 TRPC4beta/mu-opioid, DAMGO-evoked Fluo4 calcium flux; hits give low values;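 active = B-score over 3 SD under the library average, no early fluorescence shift, positive overall ratio signal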
#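 Material: HEK293 cells with stable TRPC4beta plus mu-opioid receptor expression; probe or stimulus: DAMGO in two steps, submaximal then maximal; technique: Fluo4 calcium fluorescence by kinetic imaging, 5 s 1 Hz baseline; measure: integrated fluorescence ratio relative to baseline, converted to per-well B score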
# An asterisk follows results filed as active; i = inactive; / = no result given. Only some compounds are listed: those with a hit (about 2.5% of all), similar ones and a draw of the others.
SMILES,TRPC6 inh,TRPC4 act,Pemphigus Ab inh,TRPC6 act,TRPC4 potent,TRPC4 inh
Cc1cc(NC(=O)CN2CCc3ccccc3C2)nc2c1c(=O)oc1ccccc12,i,98*,98,i,i,i
Cc1c(C)[n+](=O)c(C)c(C)n1[O-],/,/,93,/,/,/
Cc1ccc(C)c(NC(=S)NC2CC3CCC(C2)N3Cc2ccco2)c1 (configuration not stated),i,i,80*,i,i,i
CCCC1=Nc2cc(C(=O)N3CCCC3)ccc2Sc2ccc(C)cc21,i,54*,95,i,i,i
Cc1nn(-c2cccc(C(F)(F)F)c2)c(=O)c2ccccc12,i,i,94*,i,i,i
Cc1ccc(C(=O)NNC(=O)c2csc(N3CCOCC3)n2)o1,i,i,96*,i,i,i
O=S(=O)(c1ccc(Br)cc1Cl)N1CCN(CCO)CC1,i,83*,103,i,i,i
CN(C)CCNc1nc2c(c(=O)[nH]c(=O)n2C)n1CC(O)COc1ccc(Cl)cc1 (configuration not stated),i,i,103,i,i,i
O=C(c1ccncc1)N1CCN(C(=O)c2cccs2)CC1,i,i,101,i,i,i
CCOc1ccc(Cl)cc1/C=N/NC(N)=O,i,i,103,i,i,i
COc1ccc(NC(=O)CSc2nc3c([nH]c4ccccc43)c(=O)n2C)c(OC)c1,i,i,49*,i,i,i
CCOC(=O)c1cnc2c(Cl)cc(Cl)cc2c1NCCOCCO,i,i,101,i,i,i
O=C(CN1CCOCC1)Nc1c2c(nc3ccccc13)N(Cc1ccccc1)CC2,i,i,99,i,i,i
Fc1ccc(-c2ccc(/C=N\n3cnnc3)o2)cc1Cl,i,i,102,i,i,i
C=CCOc1ccc(Br)cc1CNC(C)(C)CO,i,i,98,i,i,-7*
Cc1noc(C)c1CSCC(=O)Nc1cc(S(=O)(=O)N2CCOCC2)ccc1OCC(F)(F)F,i,i,76*,i,i,i
CC/C(CC(C)(C)c1ccccc1)=N\O,i,i,97,i,i,i
COc1ccc(-n2c3c(cc(C(=O)NCc4ccco4)c2=O)C(=O)CC(C)(C)C3)cc1,i,i,108,i,i,-7*
CCCn1c(=O)c2ccccc2n2c(SC(C)C(N)=O)nnc12 (configuration not stated),i,i,118,i,i,i
O=C(N/N=C/C1CC2CCC1C2)c1c[nH]c2ccccc12 (configuration not stated),i,i,106,i,i,i
CC(C)Oc1ccc(C(CCNCc2ccc(O)cc2)c2ccccc2)cc1 (configuration not stated),i,i,89,i,i,i
CC1=NNC(=O)/C1=C\c1cn(-c2ccccc2)nc1-c1ccccc1,i,i,76,i,10*,i
Cc1cc(C)n(-c2nc(SCC(=O)O)c3c4c(sc3n2)COC(C)(C)C4)n1,i,i,102,i,i,i
COc1ccccc1NS(=O)(=O)c1cccc(C(=O)N2CCN(Cc3ccc4c(c3)OCO4)CC2)c1,i,i,101,i,i,i
c1ccc2sc(NC3=NCN(CCN4CCOCC4)CN3)nc2c1,i,i,78*,i,i,i
COc1ccc(CCNC2CCC(c3ccccc3)CC2)cc1 (configuration not stated),i,104*,115,i,i,i
COc1ccc(NC(=O)CN2C(=O)COc3ccc(C)cc32)cc1,i,i,89,i,i,i
Cc1ccc(N(C(=O)c2snc(C(N)=O)c2N)C(C(=O)NCC2CCCO2)c2ccc3ncccc3c2)cc1 (configuration not stated),i,i,/,i,i,i
